We go through five molecules from ChEMBL document CHEMBL5053496, “Antibacterial sulfonimidamide-based oligopeptides as type I signal peptidase inhibitors: Synthesis and biological evaluation” (Eur J Med Chem, 2021).

Data set [1] has as its system Escherichia coli. Put plainly: Antibacterial activity against wild type Escherichia coli ATCC 25922 assessed as inhibition of bacterial growth measured after 16 to 20 hrs. As to conditions: time 16-20 hrs. Type of data set: functional. In short, it runs like this:
(§1)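 Read visually as complete growth inhibition by the unaided eye, with medium-only wells as control.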

The test system of data set [2] is Escherichia coli. Put plainly: Antibacterial activity against Escherichia coli harboring tolC efflux defective mutant assessed as inhibition of bacterial growth measured after 16 to 20 hrs. As to conditions: time 16-20 hrs. In kind it is functional. In short, it runs like this: (§2)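 MIC read visually as the lowest concentration giving complete growth inhibition to the unaided eye, with medium-only wells as the control.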

The test system of data set [3] is Escherichia coli. Put plainly: Antibacterial activity against Escherichia coli D22 mutant assessed as inhibition of bacterial growth measured after 16 to 20 hrs. In kind it is functional. As to conditions: time 16-20 hrs. In short, it runs like this:
as §2

A further data set deals with HepG2. Put plainly: Cytotoxicity against human HepG2 cells assessed as reduction in cell viability measured after 72 hrs by fluorometric assay. In kind it is cell-based. Particulars: HepG2, 72 h. The gist of the method:
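HepG2 cells grown with L-glutamine 2 mM, passaged twice weekly, used up to 20 passages. Seeded at 1000 cells/well in 384-well plates, exposed 72 h. Fluorescence read-out; survival index (%) = test-well fluorescence as percent of control cultures, blanks subtracted. Assay accepted if control signal-to-noise >10, CV <30%, bortezomib positive control SI <5%.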

The next data set concerns Klebsiella pneumoniae. Put plainly: Antibacterial activity against wild type Klebsiella pneumoniae ATCC 13883 assessed as inhibition of bacterial growth measured after 16 to 20 hrs.
For data set [4], the system named is Pseudomonas aeruginosa. Put plainly: Antibacterial activity against efflux pump deficient Pseudomonas aeruginosa PAO750 assessed as inhibition of bacterial growth measured after 16 to 20 hrs. Particulars: time 16-20 hrs. In kind it is functional. The gist of the method: as §1
A short description of data set [5]: Inhibition of Escherichia coli LepB using dabcyl-VEVGGTATA GFSPRGLE-EDANS and dabcyl-KLTGFTVKPVQAIA GYEILE-EDANS-OH as substrates preincubated for 10 mins followed by substrate addition by FRET assay. The gist of the method:
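FRET assay with recombinant E. coli LepB, final about 50 nM. Enzyme pre-incubated with inhibitor 10 min at 22 °C, then substrate added at 8 µM. Linear fluorescence increase from cleavage followed at 22 °C for 2 h. IC50 from non-linear regression of sigmoidal rate vs. inhibitor concentration curves.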

The nature of data set [6]: Hemolytic activity against human RBC assessed as hemolysis measured after 45 mins. Type of data set: ADME, tissue-based, Erythrocyte. As to conditions: red blood cells (RBC), read-out: Activity. In short, it runs like this: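 Human RBCs from heparinized blood, washed three times in Tyrode buffer pH 7.4. Final 100 µM compound, 1% DMSO, 50% RBC; 37 °C, 45 min, shaking 250 rpm. Cells spun off, supernatant hemoglobin read at 540 nm. Percent hemolysis relative to 2% Triton X-100 full lysis and buffer-only negative control.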

The next data set relates to Acinetobacter baumannii. Put plainly: Antibacterial activity against Acinetobacter baumanii ATCC 19606 assessed as inhibition of bacterial growth measured after 16 to 20 hrs. In kind it is functional. Particulars: ATCC 19606 = CIP 70.34 = JCM 6841, time 16-20 hrs. In short, it runs like this:
as §1

For another data set, the system named is Staphylococcus aureus. Put plainly: Antibacterial activity against staphylococcus aureus ATCC 29213 assessed as inhibition of bacterial growth measured after 16 to 20 hrs. In kind it is functional. As to conditions: time 16-20 hrs. The gist of the method: as §1
In data set [7] the test system is Pseudomonas aeruginosa. Put plainly: Antibacterial activity against wild type Pseudomonas aeruginosa PAO1 assessed as inhibition of bacterial growth measured after 16 to 20 hrs. In kind it is functional. Particulars: time 16-20 hrs. The gist of the method: as §1

In brackets after ≈: the same amount, converted by molar mass.

For the molecule `CCCCCCc1ccc(-c2ccc(S(=O)(=NCCN)N3CCC[C@H]3C(=O)N[C@H](C(=O)N[C@@H](C)C(=O)NC(CC(N)=O)C(=O)N[C@@H](C)B3O[C@@H]4C[C@H]5C[C@H](C5(C)C)[C@]4(C)O3)[C@@H](C)O)cc2)cc1` (stereo not given in full), the MIC (commonly the lowest concentration that inhibits growth of the organism) was 64 µg/mL (≈ 67.4 µM) in the data set on Escherichia coli [1]; 16 µg/mL (≈ 16.9 µM) with Escherichia coli [2]; 8 µg/mL (≈ 8.43 µM) with Escherichia coli [3]; over 64 µg/mL in the data set with Klebsiella pneumoniae; over 64 µg/mL in the data set with Pseudomonas aeruginosa [4]; 64 µg/mL (≈ 67.4 µM) in the data set with Acinetobacter baumannii. In addition, the MIC in the data set on Staphylococcus aureus was under 1 µg/mL; in the data set on Pseudomonas aeruginosa [7], over 64 µg/mL. The results for the concentration for half-maximal inhibition (IC50) (in the data set on HepG2; in data set [5]) were 5200 nM and 133 nM, respectively. The hemolysis at 0.75 h in data set [6] was 5.32%.
`CCCCCCCCCCCCS(=O)(=O)N1CCC[C@H]1C(=O)N[C@H](C(=O)N[C@@H](C)C(=O)NC(CC(N)=O)C(=O)N[C@@H](C)B1O[C@@H]2C[C@H]3C[C@H](C3(C)C)[C@]2(C)O1)[C@@H](C)O` (mixture of isomers): the MIC was over 64 µg/mL with Escherichia coli [1]; 8 µg/mL in the data set on Escherichia coli [2]; 16 µg/mL in the data set with Escherichia coli [3]; over 64 µg/mL in the data set on Klebsiella pneumoniae; 32 µg/mL with Pseudomonas aeruginosa [4]; over 64 µg/mL with Acinetobacter baumannii. Besides, the minimal inhibitory concentration (MIC) is under 1 µg/mL in the data set on Staphylococcus aureus and over 64 µg/mL in the data set with Pseudomonas aeruginosa [7]. The IC50 (as a rule, the concentration at which inhibition is half-maximal) with HepG2 worked out at 1200 nM; in [5], 56 nM. Further, in data set [6], the hemolysis at 0.75 h stood at 0.1%.
Consider `CCCCCCc1ccc(-c2ccc([S@@](=N)(=O)N3CCC[C@H]3C(=O)N[C@H](C(=O)N[C@@H](C)C(=O)NC(CC(N)=O)C(=O)N[C@@H](C)B3O[C@@H]4C[C@H]5C[C@H](C5(C)C)[C@]4(C)O3)[C@@H](C)O)cc2)cc1` (mixture of isomers), for which the MIC in the data set on Escherichia coli [1] was over 64 µg/mL; with Escherichia coli [2], 4 µg/mL; in the data set with Escherichia coli [3], 32 µg/mL; in the data set with Klebsiella pneumoniae, over 64 µg/mL; with Pseudomonas aeruginosa [4] it was over 64 µg/mL; in the data set with Acinetobacter baumannii, over 64 µg/mL. Also, the MIC was 4 µg/mL with Staphylococcus aureus and over 64 µg/mL with Pseudomonas aeruginosa [7]. The IC50 with HepG2 turned out to be 2990 nM; in data set [5], 1110 nM. Besides, in data set [6], the hemolysis at 0.75 h was found to be 0.35%.
As for `CCCCCCc1ccc(-c2ccc([S@](=N)(=O)N3CCC[C@H]3C(=O)N[C@H](C(=O)N[C@@H](C)C(=O)NC(CC(N)=O)C(=O)N[C@@H](C)B3O[C@@H]4C[C@H]5C[C@H](C5(C)C)[C@]4(C)O3)[C@@H](C)O)cc2)cc1` (mixture of isomers), the MIC in the data set with Escherichia coli [1] was over 64 µg/mL; in the data set with Escherichia coli [2], 4 µg/mL; in the data set on Escherichia coli [3], 8 µg/mL; in the data set with Klebsiella pneumoniae, over 64 µg/mL; in the data set with Pseudomonas aeruginosa [4], over 64 µg/mL; in the data set on Acinetobacter baumannii, over 64 µg/mL. Further, the MIC was 4 µg/mL with Staphylococcus aureus and over 64 µg/mL in the data set with Pseudomonas aeruginosa [7]. For the same molecule, the half-maximal inhibitory concentration (IC50) with HepG2 was found to be 2950 nM; in data set [5], 1070 nM. In addition, in data set [6], the hemolysis at 0.75 h came to 2.15%.
Regarding `CCCCCCc1ccc(-c2ccc(S(=O)(=O)N3CCC[C@H]3C(=O)N[C@H](C(=O)N[C@@H](C)C(=O)NC(CC(N)=O)C(=O)N[C@@H](C)B3O[C@@H]4C[C@H]5C[C@H](C5(C)C)[C@]4(C)O3)[C@@H](C)O)cc2)cc1` (mixture of isomers), the MIC with Escherichia coli [1], in the data set on Escherichia coli [2], with Escherichia coli [3], in the data set with Klebsiella pneumoniae, with Pseudomonas aeruginosa [4] and in the data set with Acinetobacter baumannii was over 64 µg/mL in each case. Besides, the MIC in the data set with Staphylococcus aureus and with Pseudomonas aeruginosa [7] was over 64 µg/mL each time. The IC50 worked out at 580 nM in the data set with HepG2 and 71 nM in data set [5]. In addition, the hemolysis at 0.75 h in data set [6] is 14.5%.
